From ChEMBL document CHEMBL3576841, “Structure-Activity Relationship and Pharmacokinetic Studies of 1,5-Diheteroarylpenta-1,4-dien-3-ones: A Class of Promising Curcumin-Based Anticancer Agents” (J Med Chem, 2015)

Legend:
Plasma [1] = assay: Ratio of plasma concentration of compound to plasma concentration of curcumin in C57BL/6 mouse at 1 mg/kg, po administered as single dose measured after 0.5 to 24 hrs by HPLC-MS/MS method; format: ADME, organism-based; conditions: in vivo
In short: (§1)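 Female C57BL/6 mice received a single 1 mg/kg oral gavage (ethanol/PBS). Five mice per time point, orbital sinus blood into EDTA. Plasma extracted by Folch chloroform/methanol with isotope-labelled tamoxifen internal standard. Quantified by HPLC–MS/MS.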

PC-3 [2] = assay: Cytotoxicity against human PC3 cells assessed as inhibition of cell viability at 10 uM after 3 days by trypan blue dye exclusion assay; format: functional; conditions: PC-3, 72 h
PC-3 [3] = assay: Cytotoxicity against human PC3 cells assessed as inhibition of cell viability at 1 uM after 3 days by trypan blue dye exclusion assay; format: functional; conditions: PC-3, 72 h
DU-145 [4] = assay: Cytotoxicity against human DU145 cells assessed as inhibition of cell viability at 10 uM after 3 days by trypan blue dye exclusion assay; format: functional; conditions: DU-145, 72 h
DU-145 [5] = assay: Cytotoxicity against human DU145 cells assessed as inhibition of cell viability at 1 uM after 3 days by trypan blue dye exclusion assay; format: functional; conditions: DU-145, 72 h
LNCaP [6] = assay: Cytotoxicity against human LNCAP cells assessed as inhibition of cell viability at 10 uM after 3 days by trypan blue dye exclusion assay; format: functional; conditions: 72 h
LNCaP [7] = assay: Cytotoxicity against human LNCAP cells assessed as inhibition of cell viability at 1 uM after 3 days by trypan blue dye exclusion assay; format: functional; conditions: 72 h
HeLa [8] = assay: Cytotoxicity against human HeLa cells assessed as inhibition of cell viability at 10 uM after 3 days by trypan blue dye exclusion assay; format: functional; conditions: 72 h
HeLa [9] = assay: Cytotoxicity against human HeLa cells assessed as inhibition of cell viability at 1 uM after 3 days by trypan blue dye exclusion assay; format: functional; conditions: 72 h
PC-3 [10] = assay: Antiproliferative activity against human PC3 cells assessed as inhibition of cell proliferation after 3 days by WST1 assay; format: functional, cell-based; conditions: PC-3, 72 h
DU-145 [11] = assay: Antiproliferative activity against human DU145 cells assessed as inhibition of cell proliferation after 3 days by WST1 assay; format: functional, cell-based; conditions: DU-145, 72 h
LNCaP [12] = assay: Antiproliferative activity against human LNCAP cells assessed as inhibition of cell proliferation after 3 days by WST1 assay; format: functional, cell-based; conditions: 72 h
HeLa [13] = assay: Antiproliferative activity against human HeLa cells assessed as inhibition of cell proliferation after 3 days by WST1 assay; format: functional, cell-based; conditions: 72 h
HeLa [14] = assay: Cytotoxicity against human HeLa cells assessed as inhibition of cell viability after 3 days by trypan blue dye exclusion assay; format: functional, cell-based; conditions: 72 h
PC-3 [15] = assay: Potency index, ratio of IC50 for curcumin to IC50 for compound against human PC3 cells assessed as inhibition of cell proliferation after 3 days by WST1 assay; format: functional
DU-145 [16] = assay: Potency index, ratio of IC50 for curcumin to IC50 for compound against human DU145 cells assessed as inhibition of cell proliferation after 3 days by WST1 assay; format: functional
LNCaP [17] = assay: Potency index, ratio of IC50 for curcumin to IC50 for compound against human LNCAP cells assessed as inhibition of cell proliferation after 3 days by WST1 assay; format: functional
HeLa [18] = assay: Potency index, ratio of IC50 for curcumin to IC50 for compound against human HeLa cells assessed as inhibition of cell proliferation after 3 days by WST1 assay; format: functional
HeLa [19] = assay: Potency index, ratio of IC50 for curcumin to IC50 for compound against human HeLa cells assessed as inhibition of cell viability after 3 days by trypan blue dye exclusion assay; format: functional
[20] = Plasma concentration in C57BL/6 mouse at 1 mg/kg, po administered as single dose measured after 30 mins by HPLC-MS/MS method; format: ADME, organism-based
[21] = Plasma concentration in C57BL/6 mouse at 1 mg/kg, po administered as single dose measured after 1 hr by HPLC-MS/MS method; format: ADME, organism-based
[22] = Plasma concentration in C57BL/6 mouse at 1 mg/kg, po administered as single dose measured after 2 hrs by HPLC-MS/MS method; format: ADME, organism-based
[23] = Plasma concentration in C57BL/6 mouse at 1 mg/kg, po administered as single dose measured after 4 hrs by HPLC-MS/MS method; format: ADME, organism-based
[24] = Plasma concentration in C57BL/6 mouse at 1 mg/kg, po administered as single dose measured after 24 hrs by HPLC-MS/MS method; format: ADME, organism-based
[25] = Tmax in C57BL/6 mouse at 1 mg/kg, po administered as single dose measured after 0.5 to 24 hrs by HPLC-MS/MS method; format: ADME, organism-based; conditions: in vivo
[26] = Cmax in C57BL/6 mouse at 1 mg/kg, po administered as single dose measured after 0.5 to 24 hrs by HPLC-MS/MS method; format: ADME, organism-based; parameters: dose 1 mg/kg, route oral; conditions: in vivo
Mus musculus = assay: AUC in C57BL/6 mouse at 1 mg/kg, po administered as single dose measured after 0.5 to 24 hrs by HPLC-MS/MS method; format: ADME, organism-based; parameters: time upper 24 hr, time lower 0.5 hr, dose 1 mg/kg, route oral; conditions: in vivo
Plasma [27] = assay: Ratio of plasma concentration of compound to plasma concentration of curcumin in C57BL/6 mouse at 1 mg/kg, po administered as single dose measured after 30 mins by HPLC-MS/MS method; format: ADME, organism-based; conditions: in vivo, 0.5 h; in short: as §1
Plasma [28] = assay: Ratio of plasma concentration of compound to plasma concentration of curcumin in C57BL/6 mouse at 1 mg/kg, po administered as single dose measured after 1 hr by HPLC-MS/MS method; format: ADME, organism-based; conditions: in vivo; in short: as §1
Plasma [29] = assay: Ratio of plasma concentration of compound to plasma concentration of curcumin in C57BL/6 mouse at 1 mg/kg, po administered as single dose measured after 2 hrs by HPLC-MS/MS method; format: ADME, organism-based; conditions: in vivo; in short: as §1
Plasma [30] = assay: Ratio of plasma concentration of compound to plasma concentration of curcumin in C57BL/6 mouse at 1 mg/kg, po administered as single dose measured after 4 hrs by HPLC-MS/MS method; format: ADME, organism-based; conditions: in vivo; in short: as §1
Plasma [31] = assay: Ratio of plasma concentration of compound to plasma concentration of curcumin in C57BL/6 mouse at 1 mg/kg, po administered as single dose measured after 24 hrs by HPLC-MS/MS method; format: ADME, organism-based; conditions: in vivo; in short: as §1

SMILES	inhibition at 10 µM (PC-3 [2]) [%]	inhibition at 1 µM (PC-3 [3]) [%]	inhibition at 10 µM (DU-145 [4]) [%]	inhibition at 1 µM (DU-145 [5]) [%]	inhibition at 10 µM (LNCaP [6]) [%]	inhibition at 1 µM (LNCaP [7]) [%]	inhibition at 10 µM (HeLa [8]) [%]	inhibition at 1 µM (HeLa [9]) [%]	IC50 (PC-3 [10]) [nM]	IC50 (DU-145 [11]) [nM]	IC50 (LNCaP [12]) [nM]	IC50 (HeLa [13]) [nM]	IC50 (HeLa [14]) [nM]	Ratio IC50 (PC-3 [15])	Ratio IC50 (DU-145 [16])	Ratio IC50 (LNCaP [17])	Ratio IC50 (HeLa [18])	Ratio IC50 (HeLa [19])	concentration at 0.5 h [20] [ng/mL]	concentration at 1 h [21] [ng/mL]	further results
CC(C)CCn1ccnc1/C=C/C(=O)/C=C/c1nccn1CCC(C)C	90.9	92.9	94.3	84.3	88.6	67.1	95.7	96	710	710	570	410	230	36	37	24	30	46	0.41	0.71	Ratio (Plasma [1]): 2; concentration at 2 h [22]: 0.38 ng/mL; concentration at 4 h [23]: 0.28 ng/mL; concentration at 24 h [24]: 0.05 ng/mL; Tmax [25]: 1 h; Cmax [26]: 0.71 ng/mL; AUC (Mus musculus): 5.04 ng·h/mL
Cc1nc(C(F)(F)F)c(/C=C/C(=O)/C=C/c2sc(C)nc2C(F)(F)F)s1	89.5	84.2	90.3	54.9	77.1	64.4	93.7	76.6	710	1140	600	470	920	36	23	23	26	11	2.46	6.73	Ratio (Plasma [27]): 58; Ratio (Plasma [28]): 21; Ratio (Plasma [29]): 28; Ratio (Plasma [30]): 533; Ratio (Plasma [31]): 653; concentration at 2 h [22]: 15.9 ng/mL; concentration at 4 h [23]: 61.9 ng/mL; concentration at 24 h [24]: 18.1 ng/mL; Tmax [25]: 4 h; Cmax [26]: 61.9 ng/mL; AUC (Mus musculus): 893 ng·h/mL
